Measured values collected from several papers.
Each line is one published result; the experiments were not run side by side.
ADORA2B: Adenosine receptor A2b (ADORA2B, Homo sapiens, UniProt P29275)
PKN3: Serine/threonine-protein kinase N3 (PKN3, Homo sapiens, UniProt Q6P5Z2)
CFTR: Cystic fibrosis transmembrane conductance regulator (CFTR, Homo sapiens, UniProt P13569)

O=C(c1ccc(F)cc1)N(Cc1ccccc1)C1CCCCC1  inhibition (Muscarinic acetylcholine receptor M1 (CHRM1, Homo sapiens, UniProt P11229); cell-free assay; 10 µM): -1%
CCN1CCCn2c1nc1c2c(=O)n(C)c(=O)n1C  inhibition (ADORA2B; ligand displacement, radioligand; 10 µM, cell membranes): 12%
Cn1cncc1C1=CN(c2ncnc3[nH]cnc23)CCS1  inhibition (PKN3; enzyme activity, inhibitor, radiometric; 50 nM): 18.6%
CC(C)CCCC(C)N1CCCn2c1nc1c2c(=O)n(C)c(=O)n1C (centres unmarked)  inhibition (ADORA2B; ligand displacement, radioligand; 10 µM, cell membranes): 0%
CC(=NNC(=O)C(=O)Nc1ccc2ccccc2c1)c1cc(Br)c(O)c(Br)c1O  inhibition (CFTR; ion current, inhibitor; 50 µM): 95%
CN(C)C1CCN(CC#Cc2nn(C3CCCC3)c3nc(NCc4ccccc4)ncc23)C1 (centres unmarked)  inhibition (Dual specificity protein kinase CLK2 (CLK2, Homo sapiens, UniProt P49760); enzyme activity, inhibitor, FRET; 10 µM): 33%
Cc1ccc(NCC(=O)NN=Cc2cc(Br)c(O)c(Br)c2O)cc1  inhibition (CFTR; ion current, inhibitor; 50 µM): 79%
COc1cc(NC(C)=O)c(Cl)cc1C(=O)Nc1nccs1  inhibition (Prostaglandin E2 receptor EP2 subtype (PTGER2, Homo sapiens, UniProt P43116); cell-free assay; 10 µM): 36.3%
CC(Nc1ccc2ccccc2c1)C(=O)NN=Cc1cc(Br)c(O)c(Br)c1 (centres unmarked)  inhibition (CFTR; ion current, inhibitor; 50 µM): 80%
Cn1cnc(Br)c1C1=CN(c2ncnc3[nH]cnc23)CCS1  inhibition (PKN3; enzyme activity, inhibitor, radiometric; 50 nM): 29.2%
CC(=O)c1nn(CC(=O)N2C[C@H](F)C[C@H]2C(=O)Nc2cccc(Br)n2)c2ccc(-c3cnc(C)nc3)cc12  inhibition (Chymase (CMA1, Homo sapiens, UniProt P23946); enzyme activity, inhibitor; 10 µM): -1.2%
C=CCN1CCCn2c1nc1c2c(=O)n(C)c(=O)n1C  inhibition (ADORA2B; ligand displacement, radioligand; 10 µM, cell membranes): 6%
O=C(CNc1ccc(Cl)cc1)NN=Cc1cc(Br)c(O)c(Br)c1O  inhibition (CFTR; ion current, inhibitor; 50 µM): 91%
CCN(c1cc(C#CCN2CCOCC2)cc(C(=O)NCc2c(C)cc(C)[nH]c2=O)c1C)[C@H]1CC[C@H](N(C)CCOC)CC1  inhibition (Histone-lysine N-methyltransferase, H3 lysine-79 specific (DOT1L, Homo sapiens, UniProt Q8TEK3); enzyme activity, inhibitor; 1 µM): 1%
O=C(NN=Cc1cc(Br)c(O)c(Br)c1)C(=O)Nc1ccc2ccccc2c1  inhibition (CFTR; ion current, inhibitor; 50 µM): 80%
CCC(C)N1CCCn2c1nc1c2c(=O)n(C)c(=O)n1C (centres unmarked)  inhibition (ADORA2B; ligand displacement, radioligand; 10 µM, cell membranes): -9%
O=C(c1ccc(Cl)cc1)N(Cc1ccccc1)C1CCCCC1  inhibition (ADORA2B; cell-free assay; 10 µM): -5.4%
C#CCN1CCCn2c1nc1c2c(=O)n(C)c(=O)n1C  inhibition (ADORA2B; ligand displacement, radioligand; 10 µM, cell membranes): 29%
CCOC(=O)C1=C(C)NC(c2ccccc2)=C(C(=O)OCc2ccccc2)C1C#Cc1ccccc1 (centres unmarked)  inhibition (Adenosine receptor A1 (Mus musculus, UniProt Q60612); ligand displacement, radioligand; 10 µM, cell membranes): 0%
C=CN1CCCn2c1nc1c2c(=O)n(C)c(=O)n1C  inhibition (ADORA2B; ligand displacement, radioligand; 10 µM, cell membranes): 1%
CC(C)(NC(=O)OC1CCCCC1)c1csc(-c2ccc(F)cc2)n1  inhibition (N-terminal Xaa-Pro-Lys N-methyltransferase 1 (Homo sapiens, UniProt Q9BV86); enzyme activity, inhibitor, fluorescence; 100 µM): < 50%
CN1CCCn2c1nc1c2c(=O)n(C)c(=O)n1C  inhibition (ADORA2B; ligand displacement, radioligand; 10 µM, cell membranes): 6%
O=C(CNc1cccc2ccccc12)NN=Cc1cc(Br)c(O)c(Br)c1O  inhibition (CFTR; ion current, inhibitor; 50 µM): 86%
